We go through four compounds from ChEMBL document CHEMBL3994613, “Diaryltriazenes as antibacterial agents against methicillin resistant Staphylococcus aureus (MRSA) and Mycobacterium smegmatis” (Eur J Med Chem, 2017).

Data set [1] is described as follows: Stability in PBS buffer at pH 7.4 NMR method. The format is physicochemical.
The nature of data set [2]: Stability in PBS buffer at pH 7.4 by TLC method. The format is physicochemical.
For data set [3], the system named is Acinetobacter baumannii. Description: Antibacterial activity against Acinetobacter baumannii ATCC 19606 after 18 to 20 hrs by broth microdilution method. The format is functional. To be noted: ATCC 19606 = CIP 70.34 = JCM 6841. A digest of the protocol:
(§1)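 Broth microdilution per EUCAST in TSB broth. Inoculum prepared by CLSI direct colony suspension from 20–24 h TSA colonies, final 3×10^4 CFU/mL. Aerobic incubation for 18–20 h at 37 °C, growth read on plate reader, at least one duplicate.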

Data set [4] concerns Enterococcus faecalis. The data set can be described thus: Antibacterial activity against vancomycin resistant Enterococcus faecalis 501 after 18 to 20 hrs by broth microdilution method. The format is functional. A digest of the protocol: (§2)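 EUCAST microdilution in BHI broth. Inoculum from 20–24 h colonies on 5% sheep blood BHI agar, final 3×10^4 CFU/mL, 18–20 h aerobic at 37 °C, plate reader, at least duplicate.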
On the technique in general: Dilution methods test growth across graded concentrations, often in twofold steps.

A short description of data set [5]: Solubility of the compound in water. The format is physicochemical. The following applies: buffer.
Data set [6] relates to Mycolicibacterium smegmatis. Description: Bactericidal activity against Mycobacterium smegmatis MC2 155 after 96 hrs by microdilution method. To be noted: str. MC2 155, 96 h. The format is functional. In a few lines:
(§3)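 Microdilution in TSB broth. Inoculum from colonies grown 96 h on TSA, final 1×10^5 CFU/mL, aerobic 94–98 h at 37 °C, growth read on a plate reader, at least duplicate.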

The subject of data set [7] is Saccharomyces cerevisiae. The data set can be described thus: Antibacterial activity against Saccharomyces cerevisiae after 18 to 20 hrs by microdilution method. In a few lines: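 Microdilution in YEP broth against wild-type yeast grown on YEP agar. Final inoculum 1×10^5 CFU/mL. Read after 18–20 h aerobic incubation at 30 °C on plate reader, at least one duplicate.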

The subject of data set [8] is Escherichia coli. Description: Bactericidal activity against Escherichia coli D22 after 18 to 20 hrs by microdilution method. The format is functional.
The subject of data set [9] is Staphylococcus aureus. The data set can be described thus: Bactericidal activity against methicillin-resistant Staphylococcus aureus USA300 after 18 to 20 hrs by microdilution method. The format is functional. A digest of the protocol: (§4)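 EUCAST broth microdilution in LB broth. Inoculum prepared by direct colony suspension from 20–24 h LB agar (E. coli DH10β) or 5% sheep blood BHI agar (MRSA USA300) growth. Final inoculum 2×10^4 CFU/mL, 18–20 h aerobic at 37 °C, growth read on a plate reader, at least duplicate.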

The subject of data set [10] is Staphylococcus aureus. Description: Bactericidal activity against methicillin-resistant Staphylococcus aureus 1653 after 18 to 20 hrs by broth microdilution method. The format is functional. A digest of the protocol: (§5)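 EUCAST broth microdilution in LB broth. Inoculum from 20–24 h colonies on 5% sheep blood BHI agar, final 3×10^4 CFU/mL, 18–20 h aerobic at 37 °C, plate reader, at least duplicate.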

For data set [11], the system named is Bacillus subtilis. The data set can be described thus: Bactericidal activity against Bacillus subtilis ATCC 6051 after 18 to 20 hrs by broth microdilution method. The format is functional.
Data set [12] in a line: Stability of the compound in organic solvent. The format is physicochemical.
For data set [13], the system named is Pseudomonas aeruginosa. The data set can be described thus: Antibacterial activity against Pseudomonas aeruginosa PA0001 after 18 to 20 hrs by broth microdilution method. The format is functional. In a few lines: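 EUCAST broth microdilution in LB broth. Inoculum from 20–24 h LB agar colonies (CLSI direct colony suspension), final 3×10^4 CFU/mL. Aerobic incubation 18–20 h at 37 °C, plate-reader read-out, at least one duplicate.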

A short description of data set [14]: Stability of the compound in solid state. The format is physicochemical.
The subject of data set [15] is Staphylococcus aureus. The data set can be described thus: Induction of membrane integrity impairment in Staphylococcus aureus USA300 assessed as cells with intact membrane at 2 ug/ml measured after 30 mins by Baclight assay relative to control. The format is functional. In a few lines:
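LIVE/DEAD BacLight fluorescence assay. Dye was then added and incubated 15 min in the dark at room temperature. Intact membrane % came from a live/dead (isopropanol-killed) standard curve, at least triplicate, mean±SD.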

The subject of data set [16] is Mycolicibacterium smegmatis. Description: Antimycobacterial activity against Mycobacterium smegmatis MC2 155 after 94 to 98 hrs by microdilution method. The format is functional. To be noted: str. MC2 155. In a few lines: as §3
Data set [17] concerns Klebsiella pneumoniae. Description: Antibacterial activity against Klebsiella pneumoniae ATCC 700603 after 18 to 20 hrs by broth microdilution method. The format is functional. A digest of the protocol: as §1
Data set [18] relates to Streptococcus pneumoniae. The data set can be described thus: Antibacterial activity against Streptococcus pneumoniae R6 after 18 to 20 hrs by broth microdilution method. The format is functional. In a few lines:
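Broth microdilution per EUCAST in BHI broth. Inoculum from colonies on BHI agar with 5% sheep blood, final 5×10^4 CFU/mL. Read after 18–20 h anaerobic incubation at 37 °C.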

Data set [19] relates to Escherichia coli. Description: Antibacterial activity against Escherichia coli D22 after 18 to 20 hrs by microdilution method. The format is functional. In a few lines: (§6)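 Broth microdilution per EUCAST in LB broth. Inoculum from 20–24 h colonies by CLSI direct colony suspension (LB agar for E. coli), final 2×10^4 CFU/mL. Read after 18–20 h aerobic incubation at 37 °C on plate reader, at least one duplicate.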

In data set [20] the test system is Escherichia coli. The data set can be described thus: Antibacterial activity against Escherichia coli DH10beta harboring pHuLUC3 after 18 to 20 hrs by microdilution method. The format is functional. A digest of the protocol:
as §4

In data set [21] the test system is Streptococcus pneumoniae. The data set can be described thus: Bactericidal activity against Streptococcus pneumoniae R6 after 18 to 20 hrs by broth microdilution method. The format is functional.
Data set [22] concerns Enterococcus faecalis. The data set can be described thus: Bactericidal activity against vancomycin resistant Enterococcus faecalis 501 after 18 to 20 hrs by broth microdilution method. The format is functional. In a few lines: as §2
Data set [23] deals with Escherichia coli. Description: Antibacterial activity against N43 CGSC 5583 knock out Escherichia coli after 18 to 20 hrs by microdilution method. The format is functional. A digest of the protocol: as §6
Data set [24] relates to Staphylococcus aureus. Description: Antibacterial activity against methicillin-resistant Staphylococcus aureus USA300 after 18 to 20 hrs by microdilution method. The format is functional. A digest of the protocol: as §4
Data set [25] concerns Klebsiella pneumoniae. Description: Antibacterial activity against Klebsiella pneumoniae ATCC 13882 after 18 to 20 hrs by broth microdilution method. The format is functional. In a few lines:
as §1

In data set [26] the test system is Escherichia coli. The data set can be described thus: Bactericidal activity against Escherichia coli DH10beta harboring pHuLUC3 after 18 to 20 hrs by microdilution method. The format is functional. In a few lines:
as §4

Data set [27] can be described thus: Stability of the compound in water. The format is physicochemical. To be noted: buffer.
Data set [28] has as its system Staphylococcus aureus. Description: Antibacterial activity against methicillin-resistant Staphylococcus aureus 1653 after 18 to 20 hrs by broth microdilution method. The format is functional. In a few lines: as §5
Data set [29] relates to Acinetobacter baumannii. Description: Antibacterial activity against Acinetobacter baumannii ATCC BAA-1605 after 18 to 20 hrs by broth microdilution method. The format is functional. In a few lines:
as §1

Data set [30] concerns Bacillus subtilis. The data set can be described thus: Antibacterial activity against Bacillus subtilis ATCC 6051 after 18 to 20 hrs by broth microdilution method. The format is functional. In a few lines: as §6
The nature of data set [31]: Stability in pH 7.4 DMSOd6/PBS buffer assessed as glutathione reactivity incubated for 24 hrs by 1H NMR spectroscopic method. The following applies: pH 7.4, 24 h. The format is physicochemical. A digest of the protocol:
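Equimolar reduced glutathione and compound were incubated at room temperature in DMSO-d6/phosphate buffer pH 7.4 (1:1, v/v). The mixture was monitored by NMR.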

One may read the MBC as the smallest concentration meeting the test's criterion for killing. Lower therefore signals more potent killing.

Values after ≈ are worked out from the molar mass of the structure shown.

As to `O=[N+]([O-])c1ccc(/N=N/Nc2ccc([N+](=O)[O-])cc2C(F)(F)F)c(C(F)(F)F)c1`, the Stability result in [1] and in data set [2] was “Stable” each time.

In the case of `CC(=O)N(/N=N/c1ccc([N+](=O)[O-])cc1C(F)(F)F)c1ccc([N+](=O)[O-])cc1C(F)(F)F`, the MIC in data set [3] is greater than 128 µg/mL; in data set [4] it was 4 µg/mL (≈ 8.6 µM); in data set [7], greater than 128 µg/mL; in [13] it was greater than 128 µg/mL; in [16], 16 µg/mL (≈ 34.4 µM); in [17] it was greater than 128 µg/mL. Besides, the MIC is 0.06 µg/mL (≈ 0.129 µM) in data set [18]; 1 µg/mL (≈ 2.15 µM) in data set [19]; 64 µg/mL (≈ 138 µM) in [20]; greater than 128 µg/mL in data set [23]; 0.25 µg/mL (≈ 0.537 µM) in data set [24]; greater than 128 µg/mL in data set [25]. Further, the MIC was 0.25 µg/mL (≈ 0.537 µM) in data set [28], greater than 128 µg/mL in data set [29] and 0.125 µg/mL (≈ 0.269 µM) in [30]. Further, the solubility entry in [5] is given as “Soluble”. The MBC in data set [6] was 128 µg/mL (≈ 275 µM); in [8], greater than 128 µg/mL; in [9], 0.25 µg/mL (≈ 0.537 µM); in data set [10] it was 0.5 µg/mL (≈ 1.07 µM); in [11], 4 µg/mL (≈ 8.6 µM); in data set [21] it was 0.5 µg/mL (≈ 1.07 µM). Besides, the minimal bactericidal concentration (MBC) in data set [22] and in data set [26] was greater than 128 µg/mL throughout. Besides, the Stability result in data set [12], in data set [14] and in [27] was “Stable” in each case. Moreover, the “Cells with intact membrane” value in [15] was determined as 103%.

As to `O=C(c1ccccc1)N(/N=N/c1ccc([N+](=O)[O-])cc1C(F)(F)F)c1ccc([N+](=O)[O-])cc1C(F)(F)F`, the MIC was greater than 128 µg/mL in data set [3]; greater than 128 µg/mL in [4]; greater than 128 µg/mL in data set [7]; greater than 128 µg/mL in [13]; 32 µg/mL (≈ 60.7 µM) in data set [16]; greater than 128 µg/mL in data set [17]. In addition, the MIC in data set [18] was 0.5 µg/mL (≈ 0.948 µM); in data set [19], greater than 128 µg/mL; in data set [20] it was no less than 128 µg/mL; in data set [23] it was greater than 128 µg/mL; in [24], 0.5 to 2 µg/mL (≈ 0.948 to 3.79 µM); in [25], greater than 128 µg/mL. The results for the MIC in data set [28], in data set [29] and in data set [30] were 0.5 µg/mL (≈ 0.948 µM), greater than 128 µg/mL and 0.5 µg/mL (≈ 0.948 µM), respectively. Further, the solubility result in data set [5] is listed as “Soluble”. The MBC was greater than 128 µg/mL in data set [6]; 0.5 to 2 µg/mL (≈ 0.948 to 3.79 µM) in [9]; 1 µg/mL (≈ 1.9 µM) in data set [10]; 16 µg/mL (≈ 30.3 µM) in data set [11]; 1 µg/mL (≈ 1.9 µM) in data set [21]; greater than 128 µg/mL in data set [26]. Also, the Stability entry in [12], in data set [14] and in [27] was “Stable” each time. Moreover, the “Cells with intact membrane” value in data set [15] worked out at 95.8%.

`O=[N+]([O-])c1ccc(/N=N/[N-]c2ccc([N+](=O)[O-])cc2C(F)(F)F)c(C(F)(F)F)c1.[K+]`: the solubility entry in data set [5] is listed as “Soluble”. In addition, the Stability entry in [31], in data set [12], in [14], in [1], in data set [27] and in [2] was “Stable” throughout.
